The source made the active and inactive calls. The rule behind the calls is not given here.

The nature of series [1]: Acute toxicity in sc dosed mouse. Conditions: in vivo. It counts as organism-based.
The subject of series [2] is Mus musculus. Description: Analgesic activity in mouse assessed as inhibition of AcOH-induced writhing up to 22.5 mg/kg, sc. It counts as functional, organism-based. On the set-up: dose 22.5 mg/kg. (In general: In writhing tests, fewer writhes than in controls are read as antinociception.)
Series [3] concerns Mus musculus. Description: Analgesic activity in sc dosed mouse assessed as inhibition of AcOH-induced writhing. It counts as functional. Conditions: Mus musculus, sc; read-out: ED50.
For series [4], the system named is Mus musculus. Description: Analgesic activity in sc dosed mouse by hot-plate method. It counts as functional. The settings on record: Mus musculus, sc; read-out: ED50.
The next series relates to Oryctolagus cuniculus. The series can be described thus: Narcotic antagonist activity in iv dosed rabbit assessed as inhibition of morphine-induced respiratory depression. It counts as functional. In a few lines:
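Rabbits given test compound iv; read-out is antagonism of morphine-induced respiratory depression; expressed as AD50 in mg/kg or as % antagonism at a fixed dose.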

By LD50 is commonly meant the dose expected to kill half of the subjects tested. On to `CCN1C2CCCC(c3cccc(O)c3)(C2)C1C.Cl` (racemic), for which the 50% lethal dose (LD50) in series [1] was more than 30 mg/kg. In the series with Mus musculus [2], the outcome was inactive.

The ED50 is the midpoint of the dose-response relation. Regarding `Br.CC1N(C)C2CCCC1(c1cccc(OC(=O)c3cccnc3)c1)C2` (racemic), the LD50 in series [1] turned out to be 184 mg/kg. In addition, in the series with Mus musculus [3], the ED50 came out at 5.5 mg/kg.

The compound `Br.CCC1N(C)C2CCCC1(c1cccc(OC(C)=O)c1)C2` (racemic) displayed an LD50 in series [1] of 55.1 mg/kg. Further, the ED50 was 9.9 mg/kg in the series on Mus musculus [4] and 10.1 mg/kg in the series with Mus musculus [3].

The compound `Cl.O=C(CCCN1CC2(c3cccc(O)c3)CCCC1C2)c1ccccc1` (racemic) yielded an LD50 in series [1] of more than 100 mg/kg. Also, the ED50 in the series on Mus musculus [3] turned out to be 5.2 mg/kg.

`Br.CC1C2CCCC1(c1cccc(O)c1)C(C)N2C` (racemic; 14) showed a 50% lethal dose (LD50) in series [1] of more than 30 mg/kg.

The compound `Br.CC1NC2CCCC1(c1cccc(O)c1)C2` (racemic) registered an LD50 in series [1] of more than 100 mg/kg. Moreover, the result in the series with Mus musculus [2] was inactive.

As to `Br.CC(C)=CCN1C2CCCC(c3cccc(O)c3)(C2)C1C` (racemic), the median lethal dose (LD50) in series [1] was more than 30 mg/kg. In addition, the AD50 in the series with Oryctolagus cuniculus was 0.086 mg/kg. For the same compound, the median effective dose (ED50) in the series on Mus musculus [3] amounted to 15 mg/kg.

In turn, `CN1CC2(c3cc(O)cc(O)c3)CCCC1C2` (racemic) returned an LD50 in series [1] of more than 225 mg/kg. Also, the outcome in the series on Mus musculus [2] was inactive.

As to `Br.CCCCCC(=O)Oc1cccc(C23CCCC(C2)N(C)C3C)c1` (racemic), the LD50 in series [1] amounted to 156 mg/kg. In the series on Mus musculus [3], the ED50 was 12.3 mg/kg.

On to `COc1ccc2c3c1O[C@H]1[C@@H](O)C=C[C@H]4[C@@H](C2)N(C)CC[C@@]341.COc1ccc2c3c1O[C@H]1[C@@H](O)C=C[C@H]4[C@@H](C2)N(C)CC[C@@]341.O.O=P(O)(O)O.O=P(O)(O)O` [CODEINE PHOSPHATE], for which the LD50 in series [1] was 231 mg/kg. For the same compound, the median effective dose (ED50) in the series on Mus musculus [4] amounted to 7.5 mg/kg; in the series with Mus musculus [3] it was 9.5 mg/kg.

The compound `Br.Oc1cccc(C23CCCC(C2)NC3)c1` (racemic) showed an LD50 in series [1] of more than 100 mg/kg. Further, the outcome with Mus musculus [2] was inactive.

Turning to `Br.COc1cccc(C23CCCC(C2)N(C)C3C)c1` (racemic), in series [1], the LD50 came to 25.9 mg/kg. Further, the median effective dose (ED50) in the series with Mus musculus [3] turned out to be 6.1 mg/kg.

Regarding `CC1C2CCCC1(c1cccc(O)c1)CN2C` (racemic; 15), the AD50 with Oryctolagus cuniculus was found to be 0.18 mg/kg.

As for `Cl.O=C(CCN1CC2(c3ccccc3)CCCC1C2)c1ccccc1` (racemic), the LD50 in series [1] is more than 100 mg/kg. Also, the outcome with Mus musculus [2] was inactive.

For the compound `CN1CC[C@]23c4c5ccc(O)c4O[C@H]2[C@@H](O)C=C[C@H]3[C@H]1C5.Cl` [MORPHINE HYDROCHLORIDE], the median effective dose (ED50) in the series on Mus musculus [4] was determined as 1.2 mg/kg; in the series with Mus musculus [3], 0.8 mg/kg.

`Br.COc1cccc(C23CCCC(C2)NC3C)c1` (racemic) showed a 50% lethal dose (LD50) in series [1] of more than 100 mg/kg. For the same compound, in the series with Mus musculus [2], the outcome was inactive.

On to `Br.CC1N(C)C2CCCC1(c1cccc(OC(=O)c3ccccc3)c1)C2` (racemic), for which the LD50 in series [1] amounted to 156 mg/kg. Also, the ED50 in the series on Mus musculus [3] is 5.7 mg/kg.

Compound `O=C(O)C(=O)O.c1ccc(CCN2CC3(c4ccccc4)CCCC2C3)cc1` (racemic) yielded an LD50 in series [1] of more than 100 mg/kg. Also, the result with Mus musculus [2] was inactive.

On to `C=CCN1C2CCCC(c3cccc(O)c3)(C2)C1C.Cl` (racemic), for which the LD50 in series [1] is more than 30 mg/kg. In addition, the AD50 in the series with Oryctolagus cuniculus was found to be 0.17 mg/kg. In addition, the ED50 with Mus musculus [3] was 22.5 mg/kg.

As for `C=CCN1CC[C@]23c4c5ccc(O)c4O[C@H]2[C@@H](O)C=C[C@H]3[C@H]1C5.Cl` [NALORPHINE HYDROCHLORIDE], in the series on Oryctolagus cuniculus, the AD50 was found to be 0.16 mg/kg.

Compound `C=CCN1CC2(c3ccccc3)CCCC1C2.O=C(O)C(=O)O` (racemic) returned a median lethal dose (LD50) in series [1] of more than 100 mg/kg. Moreover, the AD50 in the series on Oryctolagus cuniculus was 2.2 mg/kg. Moreover, the outcome in the series on Mus musculus [2] was inactive.

In series [1], `C#CCN1CC2(c3cccc(O)c3)CCCC1C2.O=C(O)C(=O)O` (racemic) had an LD50 of more than 100 mg/kg. In the series on Oryctolagus cuniculus, the AD50 came out at 1.6 mg/kg. Further, the outcome with Mus musculus [2] was inactive.

Consider `C/C=C\N1CC[C@]23CCCC[C@H]2[C@H]1Cc1ccc(O)cc13.Cl`, for which the AD50 in the series on Oryctolagus cuniculus amounted to 0.014 mg/kg.

The compound `CCOC(=O)C1(c2ccccc2)CCN(C)CC1.Cl` [MEPERIDINE HYDROCHLORIDE] showed a 50% lethal dose (LD50) in series [1] of 273 mg/kg. Also, the values for the ED50 in the series on Mus musculus [4] and in the series on Mus musculus [3] were 4.7 mg/kg and 4.5 mg/kg, respectively.

For `Br.COc1cccc(C23CCCC(C2)N(C)C3)c1` (racemic), the median lethal dose (LD50) in series [1] worked out at 31.2 mg/kg. Besides, in the series on Mus musculus [3], the ED50 was found to be 8.6 mg/kg.

Turning to `Br.CCC1N(C)C2CCCC1(c1cccc(O)c1)C2` (racemic), the LD50 in series [1] was 59.8 mg/kg. In the series on Mus musculus [3], the ED50 is 8.8 mg/kg.

`CCCCCCN1CC2(c3cccc(O)c3)CCCC1C2.Cl` (racemic) registered an LD50 in series [1] of more than 100 mg/kg. For the same compound, the ED50 in the series with Mus musculus [3] was 17.5 mg/kg.

In series [1], `CC1C2CCCC1(c1cccc(O)c1)CN2C` (racemic; 13) gave a median lethal dose (LD50) of more than 30 mg/kg. In addition, the AD50 with Oryctolagus cuniculus is 1.1 mg/kg.

`COc1cccc(C23CCCC(C2)NC3)c1.O=C(O)C(=O)O` (racemic): in series [1], the median lethal dose (LD50) is more than 100 mg/kg. Further, the result in the series on Mus musculus [2] was inactive.

Turning to `Cl.O=C(CCN1CC2(c3cccc(O)c3)CCCC1C2)c1ccccc1` (racemic), the 50% lethal dose (LD50) in series [1] turned out to be 184 mg/kg. Further, in the series on Mus musculus [3], the 50% effective dose (ED50) was 10.1 mg/kg.

In series [1], `Cl.Oc1cccc(C23CCCC(C2)N(CC2CC2)C3)c1` (racemic) came in with an LD50 of more than 100 mg/kg. The AD50 in the series with Oryctolagus cuniculus was 1.8 mg/kg. The 50% effective dose (ED50) with Mus musculus [3] stood at 30 mg/kg.

With `O=C(O)C(=O)O.Oc1cccc(C23CCCC(C2)N(CCc2ccccc2)C3)c1` (racemic), the LD50 in series [1] was more than 100 mg/kg. Further, in the series on Mus musculus [2], the outcome was inactive.

`CN1CC2(c3ccccc3)CCCC1C2.Cl` (racemic): the LD50 in series [1] is more than 30 mg/kg. Further, the ED50 in the series on Mus musculus [3] was determined as 22.8 mg/kg.

Turning to `C=CCN1CC[C@]23c4c5ccc(O)c4O[C@H]2C(=O)CC[C@@]3(O)[C@H]1C5.Cl` [NALOXONE HYDROCHLORIDE], the AD50 in the series on Oryctolagus cuniculus is 0.0044 mg/kg.

In series [1], `Br.CC1N(C)C2CCCC1(c1ccccc1O)C2` (racemic) came in with an LD50 of more than 100 mg/kg. The result with Mus musculus [2] was inactive.

In the case of `C#CCN1C2CCCC(c3cccc(O)c3)(C2)C1C.Cl` (racemic), the LD50 in series [1] is more than 100 mg/kg. In addition, the AD50 in the series with Oryctolagus cuniculus was 0.19 mg/kg. Besides, in the series on Mus musculus [3], the ED50 was found to be 22.5 mg/kg.

In series [1], `Br.CC1N(C)C2CCCC1(c1cc(O)cc(O)c1)C2` (racemic) registered a 50% lethal dose (LD50) of more than 100 mg/kg. Further, the result in the series on Mus musculus [2] was inactive.

Compound `Cl.O=C(CCCN1CC2(c3cccc(O)c3)CCCC1C2)c1ccc(F)cc1` (racemic) gave an LD50 in series [1] of more than 100 mg/kg. In addition, the ED50 with Mus musculus [3] was 2 mg/kg.

As for `Br.CC1N(C)C2CCCC1(c1ccc(O)cc1)C2` (racemic), the median lethal dose (LD50) in series [1] is more than 100 mg/kg. Also, the result with Mus musculus [2] was inactive.

In turn, `Cl.O=C(CCCN1CC2(c3ccccc3)CCCC1C2)c1ccc(F)cc1` (racemic) yielded an LD50 in series [1] of more than 200 mg/kg. Moreover, the 50% effective dose (ED50) in the series on Mus musculus [3] came out at 4.1 mg/kg.

The compound `C=CCN1CC2(c3cccc(O)c3)CCCC1C2.Cl` (racemic) had a 50% lethal dose (LD50) in series [1] of more than 100 mg/kg. In addition, the AD50 in the series on Oryctolagus cuniculus was found to be 1.7 mg/kg. The result in the series with Mus musculus [2] was inactive.

In the case of `CCCN1C2CCCC(c3cccc(O)c3)(C2)C1C.Cl` (racemic), the LD50 in series [1] is more than 30 mg/kg. In the series with Oryctolagus cuniculus, the AD50 stood at 0.03 mg/kg. In addition, the outcome in the series with Mus musculus [2] was inactive.

In series [1], `Cl.Oc1cccc(C23CCCC(C2)N(C/C=C/c2ccccc2)C3)c1` (racemic) showed an LD50 of more than 100 mg/kg. Also, the AD50 in the series on Oryctolagus cuniculus came out at 0.96 mg/kg. Further, in the series on Mus musculus [2], the outcome was inactive.
